Results as given in ChEMBL document CHEMBL1147105, “In vitro and in vivo activities of PD 0305970 and PD 0326448, new bacterial gyrase/topoisomerase inhibitors with potent antibacterial activities versus multidrug-resistant gram-positive and fastidious organism groups” (2007).
≈ marks a conversion by molar mass, not a printed value.

What was measured:
Type in all cases: functional
Escherichia coli = assay: Antibacterial activity against Escherichia coli
How it was run: (§1)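 Broth microdilution MIC following CLSI guidelines, in cation-adjusted Mueller-Hinton broth, incubated at 35°C. Recent clinical isolates and reference strains, with identity confirmed by automated and standard microbiological methods. Results reported as MIC range, MIC50 and MIC90.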

Staphylococcus aureus [1] = assay: Antibacterial activity against oxacillin and levofloxacin-resistant Staphylococcus aureus
How it was run: (§2)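 Broth microdilution MIC per CLSI guidelines, incubated at 35°C. Cation-adjusted Mueller-Hinton broth for nonfastidious organisms and staphylococci. Streptococci tested in the same broth with 3% lysed horse blood. Anaerobes tested in supplemented Brucella broth inside an anaerobe chamber (5% CO2, 5% H2, 90% N2), read after 48 h. Strains were mainly recent clinical isolates with confirmed identity.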

Streptococcus pneumoniae [2] = assay: Antibacterial efficacy against Streptococcus pneumoniae SVI infected orally dosed CD1 mouse model; conditions: po
How it was run: (§3)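 Sepsis model in female CD1 mice (6–8 weeks, 18–22 g). Lethal i.p. challenge (0.5 ml) at ≥100 median lethal doses. Streptococci were given in Todd-Hewitt broth; other organisms were given with 20% hog gastric mucin. A single oral gavage dose (0.5 ml, in 0.5% methylcellulose) was given at the time of challenge. The PD50 (mg/kg) was calculated by probit analysis.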

Enterobacter cloacae = assay: Antibacterial activity against Enterobacter cloacae; how it was run: as §1
Clostridium perfringens = assay: Antibacterial activity against Clostridium perfringens; how it was run: as §2
Enterococcus faecalis [3] = assay: Antibacterial activity against Enterococcus faecalis; how it was run: as §2
[4] = tested on: Stenotrophomonas maltophilia; assay: Antibacterial activity against Stenotrophomonas maltophilia; how it was run: as §1
Burkholderia cepacia = assay: Antibacterial activity against Burkholderia cepacia; how it was run: as §1
Enterococcus faecium [5] = assay: Antibacterial activity against Enterococcus faecium; how it was run: as §2
Streptococcus viridans = assay: Antibacterial activity against Streptococcus viridans
How it was run: (§4)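 Broth microdilution MIC following CLSI guidelines, in cation-adjusted Mueller-Hinton broth with 3% lysed horse blood. Plates incubated at 35°C. Clinical isolates and reference strains, with identity confirmed by standard microbiological methods.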

Staphylococcus warneri = assay: Antibacterial activity against Staphylococcus warneri; how it was run: as §1
Shigella sonnei = assay: Antibacterial activity against Shigella sonnei; how it was run: as §1
Enterococcus faecium [6] = assay: Antibacterial activity against VanB-resistant Enterococcus faecium; how it was run: as §2
Enterococcus faecalis [7] = assay: Antibacterial activity against VanB-resistant Enterococcus faecalis; how it was run: as §2
Shigella flexneri = assay: Antibacterial activity against Shigella flexneri; how it was run: as §1
Enterococcus faecalis [8] = assay: Antibacterial efficacy against Enterococcus faecalis MGH2 infected orally dosed CD1 mouse model; how it was run: as §3
Haemophilus influenzae = assay: Antibacterial activity against beta-lactamase negative Haemophilus influenzae
How it was run: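 Broth microdilution MIC following CLSI guidelines, in Haemophilus test medium at 35°C.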

Streptococcus pneumoniae [9] = assay: Antibacterial activity against penicillin-resistant Streptococcus pneumoniae; how it was run: as §2
[10] = tested on: Parabacteroides distasonis; assay: Antimicrobial activity against Bacteroides distasonis
How it was run: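 Anaerobic broth microdilution MIC following CLSI guidelines, in supplemented Brucella broth. Incubated at 35°C in a chamber under 5% CO2, 5% H2 and 90% N2. Read after 48 h.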

Streptococcus sanguinis = assay: Antibacterial activity against Streptococcus sanguis; how it was run: as §4
Streptococcus pneumoniae [11] = assay: Antibacterial activity against Streptococcus pneumoniae SVI infected once daily orally dosed CD1 mouse; conditions: po
How it was run: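 Pneumonia model in CD1 mice (n = 8), anaesthetised with ketamine i.p. Intranasal instillation of 50 μl of broth culture (10^8–10^9 CFU/ml, OD600 0.70), confirmed by plate counts. Oral therapy began 24 h post-challenge. Dosing was either once daily for 1 day or twice daily for 3 days. The result was given as the PD50 (mg/kg).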

Cutibacterium acnes = assay: Antibacterial activity against Propionibacterium acnes
Enterococcus faecalis [12] = assay: Antibacterial activity against VanA-resistant Enterococcus faecalis; how it was run: as §2
Prevotella sp. = assay: Antibacterial activity against Prevotella sp.
How it was run: (§5)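 Anaerobic broth microdilution MIC following CLSI guidelines, in supplemented Brucella broth. Run in an anaerobe chamber under 5% CO2, 5% H2 and 90% N2 at 35°C, and read after 48 h. Reported as MIC range, MIC50 and MIC90.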

[13] = tested on: Peptoniphilus asaccharolyticus; assay: Antibacterial activity against Peptostreptococcus asaccharolyticus; how it was run: as §5
Anaerococcus prevotii = assay: Antibacterial activity against Peptostreptococcus prevotii; how it was run: as §5
Enterococcus faecalis [14] = assay: Antibacterial activity against beta-lactamase positive Enterococcus faecalis
How it was run: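 MIC by CLSI broth microdilution for nonfastidious organisms, in cation-adjusted Mueller-Hinton broth incubated at 35°C.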

Moraxella catarrhalis = assay: Antibacterial activity against beta-lactamase positive Moraxella catarrhalis
[15] = tested on: Staphylococcus saprophyticus; assay: Antibacterial activity against Staphylococcus saprophyticus; how it was run: as §1
Neisseria gonorrhoeae = assay: Antibacterial activity against Neisseria gonorrhoeae
How it was run: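 MIC by broth microdilution in gonococcal broth, incubated at 35°C in 5% CO2. Reported as MIC range, MIC50 and MIC90.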

Fusobacterium nucleatum = assay: Antibacterial activity against Fusobacterium nucleatum; how it was run: as §5
Staphylococcus aureus [16] = assay: Antibacterial efficacy against methicillin-susceptible Staphylococcus aureus UC76 infected orally dosed CD1 mouse model; conditions: UC76, po; how it was run: as §3
Finegoldia magna = assay: Antibacterial activity against Peptostreptococcus magnus; how it was run: as §5
Citrobacter freundii = assay: Antibacterial activity against Citrobacter freundii; how it was run: as §1
Prevotella bivia = assay: Antibacterial activity against Prevotella bivia; how it was run: as §5
Enterococcus gallinarum = assay: Antibacterial activity against Enterococcus gallinarum
Klebsiella aerogenes = assay: Antibacterial activity against Enterobacter aerogenes; how it was run: as §1
Streptococcus equinus = assay: Antibacterial activity against Streptococcus bovis; how it was run: as §4
Corynebacterium jeikeium = assay: Antibacterial activity against Corynebacterium jeikeium
How it was run: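 Broth microdilution MIC following CLSI guidelines, in cation-adjusted Mueller-Hinton broth containing 3% lysed horse blood, incubated at 35°C. Clinical isolates with identity confirmed. Reported as MIC range, MIC50 and MIC90.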

Staphylococcus aureus [17] = assay: Antibacterial efficacy against ciprofloxacin and methicillin-resistant Staphylococcus aureus SA2017 infected orally dosed CD1 mouse model; how it was run: as §3
Proteus vulgaris = assay: Antibacterial activity against Proteus vulgaris; how it was run: as §1

`Cc1c(N2CC[C@@H]([C@H](C)N)C2)c(F)cc2c(=O)n(N)c(=O)n(C3CC3)c12` was tested, and the MIC50 (Escherichia coli) was 1 µg/mL (≈ 2.77 µM), the MIC90 (Escherichia coli) was 2 µg/mL (≈ 5.53 µM) and the MIC50 (Staphylococcus aureus [1]) was 0.25 µg/mL (≈ 0.692 µM). For the same compound, the MIC90 (Staphylococcus aureus [1]) was 0.5 µg/mL (≈ 1.38 µM), the MIC (Streptococcus pneumoniae [2]) was 0.015 µg/mL (≈ 0.0415 µM) and the ED50 (Streptococcus pneumoniae [2]; read-out: PD50) was 2.7 mg/kg. The MIC50 (Enterobacter cloacae) was 1 µg/mL (≈ 2.77 µM), the MIC90 (Enterobacter cloacae) was 4 µg/mL (≈ 11.1 µM) and the MIC50 (Clostridium perfringens) was 0.5 µg/mL (≈ 1.38 µM). The MIC90 (Clostridium perfringens) was 2 µg/mL (≈ 5.53 µM), the MIC50 (Enterococcus faecalis [3]) was 0.125 µg/mL (≈ 0.346 µM) and the MIC90 (Enterococcus faecalis [3]) was 0.25 µg/mL (≈ 0.692 µM). It also gave an MIC50 [4] of 8 µg/mL (≈ 22.1 µM), an MIC90 [4] of 64 µg/mL (≈ 177 µM) and an MIC50 (Burkholderia cepacia) of 32 µg/mL (≈ 88.5 µM). For the same compound, the MIC90 (Burkholderia cepacia) was 64 µg/mL (≈ 177 µM), the MIC50 (Enterococcus faecium [5]) was 1 µg/mL (≈ 2.77 µM) and the MIC90 (Enterococcus faecium [5]) was 2 µg/mL (≈ 5.53 µM). It also gave an MIC50 (Streptococcus viridans) of 0.03 µg/mL (≈ 0.083 µM), an MIC90 (Streptococcus viridans) of 0.03 µg/mL (≈ 0.083 µM) and an MIC (Staphylococcus warneri) of 0.06 µg/mL (≈ 0.166 µM). For the same compound, the MIC50 (Shigella sonnei) was 0.5 µg/mL (≈ 1.38 µM), the MIC90 (Shigella sonnei) was 1 µg/mL (≈ 2.77 µM) and the MIC (Enterococcus faecium [6]) was 0.5 µg/mL (≈ 1.38 µM). It also gave an MIC50 (Enterococcus faecalis [7]) of 0.25 µg/mL (≈ 0.692 µM), an MIC90 (Enterococcus faecalis [7]) of 0.25 µg/mL (≈ 0.692 µM) and an MIC50 (Shigella flexneri) of 0.5 µg/mL (≈ 1.38 µM). It also gave an MIC90 (Shigella flexneri) of 1 µg/mL (≈ 2.77 µM), an MIC (Enterococcus faecalis [8]) of 0.125 µg/mL (≈ 0.346 µM) and an ED50 (Enterococcus faecalis [8]; read-out: PD50) of 19 mg/kg. The MIC50 (Haemophilus influenzae) was 0.125 µg/mL (≈ 0.346 µM), the MIC90 (Haemophilus influenzae) was 0.25 µg/mL (≈ 0.692 µM) and the MIC50 (Streptococcus pneumoniae [9]) was 0.03 µg/mL (≈ 0.083 µM). It also gave an MIC90 (Streptococcus pneumoniae [9]) of 0.03 µg/mL (≈ 0.083 µM), an MIC50 [10] of 4 µg/mL (≈ 11.1 µM) and an MIC90 [10] of 16 µg/mL (≈ 44.3 µM). For the same compound, the MIC50 (Streptococcus sanguinis) was 0.03 µg/mL (≈ 0.083 µM), the MIC90 (Streptococcus sanguinis) was 0.03 µg/mL (≈ 0.083 µM) and the MIC (Streptococcus pneumoniae [11]) was 8 ng/mL (≈ 0.0221 µM). For the same compound, the ED50 (Streptococcus pneumoniae [11]; read-out: PD50) was 3.2 mg/kg, the MIC50 (Cutibacterium acnes) was 2 µg/mL (≈ 5.53 µM) and the MIC90 (Cutibacterium acnes) was 4 µg/mL (≈ 11.1 µM). For the same compound, the MIC (Enterococcus faecalis [12]) was 0.125 µg/mL (≈ 0.346 µM), the MIC50 (Prevotella sp.) was 0.25 µg/mL (≈ 0.692 µM) and the MIC90 (Prevotella sp.) was 1 µg/mL (≈ 2.77 µM). For the same compound, the MIC [13] was 0.03 µg/mL (≈ 0.083 µM), the MIC (Anaerococcus prevotii) was 0.03 µg/mL (≈ 0.083 µM) and the MIC (Enterococcus faecalis [14]) was 0.06 µg/mL (≈ 0.166 µM). It also gave an MIC50 (Moraxella catarrhalis) of 0.25 µg/mL (≈ 0.692 µM), an MIC90 (Moraxella catarrhalis) of 0.5 µg/mL (≈ 1.38 µM) and an MIC50 [15] of 0.06 µg/mL (≈ 0.166 µM). The MIC90 [15] was 0.125 µg/mL (≈ 0.346 µM), the MIC50 (Neisseria gonorrhoeae) was 0.25 µg/mL (≈ 0.692 µM) and the MIC90 (Neisseria gonorrhoeae) was 0.5 µg/mL (≈ 1.38 µM). It also gave an MIC (Fusobacterium nucleatum) of 0.06 µg/mL (≈ 0.166 µM), an MIC (Staphylococcus aureus [16]) of 0.06 µg/mL (≈ 0.166 µM) and an ED50 (Staphylococcus aureus [16]; read-out: PD50) of 1.9 mg/kg. For the same compound, the MIC (Finegoldia magna) was 0.03 µg/mL (≈ 0.083 µM), the MIC50 (Citrobacter freundii) was 4 µg/mL (≈ 11.1 µM) and the MIC90 (Citrobacter freundii) was 16 µg/mL (≈ 44.3 µM). It also gave an MIC50 (Prevotella bivia) of 0.25 µg/mL (≈ 0.692 µM), an MIC90 (Prevotella bivia) of 1 µg/mL (≈ 2.77 µM) and an MIC50 (Enterococcus gallinarum) of 0.25 µg/mL (≈ 0.692 µM). The MIC90 (Enterococcus gallinarum) was 0.25 µg/mL (≈ 0.692 µM), the MIC50 (Klebsiella aerogenes) was 4 µg/mL (≈ 11.1 µM) and the MIC90 (Klebsiella aerogenes) was 8 µg/mL (≈ 22.1 µM). It also gave an MIC50 (Streptococcus equinus) of 0.03 µg/mL (≈ 0.083 µM), an MIC90 (Streptococcus equinus) of 0.03 µg/mL (≈ 0.083 µM) and an MIC50 (Corynebacterium jeikeium) of 0.25 µg/mL (≈ 0.692 µM). For the same compound, the MIC90 (Corynebacterium jeikeium) was 0.25 µg/mL (≈ 0.692 µM), the MIC (Staphylococcus aureus [17]) was 0.25 µg/mL (≈ 0.692 µM) and the ED50 (Staphylococcus aureus [17]; read-out: PD50) was 23 mg/kg. The MIC (Proteus vulgaris) was 1 µg/mL (≈ 2.77 µM).
